# Screening data (PubChem BioAssay)
# Hits are enriched below; roughly 2.9% of the tested compounds scored in any of these assays.
# TRPC6 inh = mouse TRPC6 channel inhibition. Q61143. HEK293-TRPC6, membrane potential dye, ACh-evoked depolarization; active compounds read low. B-score at 10 µM. 310,000 tested, 1.1% active. AID 2553;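 active = B-score under library mean minus 3 SD, initial fluorescence not abnormally high, positive integrated signal ratio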;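 note: B-score derived from integrated fluorescence ratio over the kinetic read; more negative B-score means stronger inhibition of depolarization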
# TRPC4 block = TRPC4 (mouse) channel inhibition; 300,000 tested, 0.39% active; HEK293 TRPC4beta/mu-opioid, DAMGO-evoked Fluo4 calcium flux; active compounds read low; B-score at 10 µM; Q9QUQ5;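 active = B-score over 3 SD under the library average, no early fluorescence shift, positive overall ratio signal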
#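 Assay system: TRPC4beta/mu-opioid receptor HEK293 cell line; compound dosing: single concentration per test compound; detection: Fluo4 Ca2+ flux fluorescence; evaluation: per-well B score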
# TRPC4 potent = allosterically enhances the mouse TRPC4 cation channel | HEK293 TRPC4beta/mu-opioid, DAMGO EC20, Fluo-4 Ca2+ flux; active compounds read high | 310,000 tested, 0.42% active | B-score at 10 µM;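 active = B-score of calcium response area above 5 SD of library B-scores, with initial fluorescence ratio within 5 SD of library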
# TRPC4 agonist = opens the mouse TRPC4 cation channel. HEK293 TRPC4beta/mu-opioid, Fluo4 calcium fluorescence; active compounds read high. B-score at 10 µM. 310,000 tested, 0.49% active. AID 2237;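 active = B-score above 5 SD of library B-scores, and initial fluorescence ratio not above library mean plus 5 SD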;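 note: positive B-score marks a calcium rise read as TRPC4 activation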
#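 System: HEK293 cells stably co-expressing mouse TRPC4beta and mu-opioid receptor; Schedule: Fluo4 dye loading 45 min at room temperature, 110 s recording; Detection: Fluo4 fluorescence, kinetic; Evaluation: B-scored integrated calcium fluorescence ratio; Controls: buffer (low) and maximal DAMGO (high).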
# Kir21 inh = inhibitors of mouse Kir2.1 inward-rectifier potassium channel. HEK293-Kir2.1, FluxOR thallium flux fluorescence; active compounds read low. B-score at 10 µM. 310,000 tested, 0.85% active;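 active = fluorescence ratio B-score at or below minus 3 SD of library scores, with starting-brightness B-score within 2 SD, cut at about -4.2 in these data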;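 note: channel flux triggered by added potassium and thallium sulfate stimulus; B-score of peak minus minimum fluorescence over baseline after thallium stimulus; more negative B-score means stronger Kir2.1 block with less thallium influx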
# Target sequence (P35561 whole entry, looked up): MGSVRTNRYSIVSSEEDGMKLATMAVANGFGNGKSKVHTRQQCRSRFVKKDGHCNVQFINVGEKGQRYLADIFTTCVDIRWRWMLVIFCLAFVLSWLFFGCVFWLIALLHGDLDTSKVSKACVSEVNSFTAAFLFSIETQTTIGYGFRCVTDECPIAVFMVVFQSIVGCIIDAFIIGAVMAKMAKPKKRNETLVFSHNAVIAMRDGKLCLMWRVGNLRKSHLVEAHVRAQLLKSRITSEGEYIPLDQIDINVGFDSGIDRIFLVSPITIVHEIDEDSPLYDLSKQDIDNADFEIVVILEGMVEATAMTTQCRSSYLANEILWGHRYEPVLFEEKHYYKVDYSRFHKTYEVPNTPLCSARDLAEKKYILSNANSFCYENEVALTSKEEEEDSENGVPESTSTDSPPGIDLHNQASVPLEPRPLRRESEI
# TRPC6 act = mouse TRPC6 channel activation; Q61143; HEK293-TRPC6 membrane potential dye fluorescence; active compounds read high; B-score at 10 µM; 310,000 tested, 0.13% active;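 active = B-score of the integrated fluorescence ratio above library mean plus 3 SD, and starting fluorescence ratio within library mean plus 5 SD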;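 note: higher score means more depolarization so channel activation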
# TRPC4 sel inh 2 = second check of whether TRPC6 inhibitors also affect mouse TRPC4; shares compounds with TRPC6 inh; HEK293 TRPC4/MOR, membrane potential dye fluorescence; channel activated by saturating DAMGO dose; inhibition, % at 10 µM; 920 tested, 42% active;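 active = compounds whose fluorescence signal differed from control wells by over 3 SD, either direction, in both duplicate plates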
# TRPC4 spec = tests whether TRPC6 inhibitors also affect mouse TRPC4 | activity change, negative = inhibition, % at 10 µM | HEK293 TRPC4/mu-opioid, membrane potential fluorescence | 920 tested, 61% active | shares compounds with TRPC6 inh | AID 2777;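 active = rise or fall in signal beyond 3 SD of buffer-only wells in both replicate plates, either sign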;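 note: integrated kinetic ratio of fluorescence range over baseline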
# HEK293 MPD ctr 2-1 = second counter-screen for TRPC6 inhibitors: parental HEK293 cells | shares compounds with TRPC6 inh | parental HEK293 membrane potential dye fluorescence; maximal acetylcholine challenge after compound addition | signal change vs control, % at 10 µM | 920 tested, 31% active;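 active = membrane potential signal moving either way by over 3 SD of the maximum-effect control, in both duplicate plates, meaning non-specific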
# HEK293 MPD ctr-1 = checks TRPC6 inhibitor effects in parental HEK293 cells. 920 tested, 60% active. parental HEK293 membrane potential dye fluorescence. membrane potential signal change, % at 10 µM. shares compounds with TRPC6 inh. AID 2780;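 active = membrane potential signal shifting up or down by more than 3 SD of buffer-only wells, on both duplicate plates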
# HEK293 MPD ctr-2 = parental HEK293 nonspecific activity of TRPC6 modulators | membrane potential dye fluorescence | AID 488924 | membrane potential signal change, % at 10 µM | 2,400 tested, 51% active | shares compounds with TRPC6 inh;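 active = membrane potential signal moves up or down beyond 5 SD from buffer-only wells, on both duplicate plates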
# HEK293 MPD ctr 2-2 = second check of TRPC6 modulator effects in parental HEK293 cells | shares compounds with TRPC6 inh | membrane potential dye fluorescence; after compound, maximal acetylcholine stimulation | inhibition, % at 10 µM | 2,400 tested, 14% active;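 active = membrane potential signal drops by more than 5 SD from the mean control signal, in both duplicate plates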
# TRPC4/MOR mod = tests whether TRPC6 modulators also affect mouse TRPC4. shares compounds with TRPC6 inh. HEK293 TRPC4/mu-opioid, membrane potential fluorescence. percent change from control (negative = decrease, positive = increase), % at 10 µM. 2,400 tested, 69% active. AID 488927;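 active = membrane potential signal moved up or down beyond 5 SD of buffer control wells, in both duplicate plates, actives on both sides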
# TRPC4/MOR inh 2 = second selectivity test of TRPC6 modulators against mouse TRPC4. HEK293 TRPC4/mu-opioid, membrane potential dye fluorescence; stimulated with maximal-effect DAMGO. shares compounds with TRPC6 inh. inhibition, % at 10 µM. 2,400 tested, 55% active;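 active = drop in membrane potential signal beyond 5 SD of the control wells in both duplicate plates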;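 note: TRPC4 counter screen for TRPC6 hits run under conditions tuned for TRPC6 not TRPC4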
# TRPC6 inh conf = confirmation of mouse TRPC6 inhibitors | shares compounds with TRPC6 inh | HEK293-TRPC6, membrane potential dye, ACh-evoked depolarization | inhibition, % at 10 µM | 3,300 tested, 43% active;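 active = fluorescence ratio falls more than 5 SD below the full-stimulation control mean, in both duplicate runs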;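 note: integrated fluorescence ratio of peak minus minimum over baseline after agonist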
# TRPC6 act confirm = confirmation of mouse TRPC6 activators. shares compounds with TRPC6 inh. HEK293-TRPC6 membrane potential dye fluorescence, FDSS. activation, % at 10 µM. 2,800 tested, 11% active. AID 488961;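 active = ratio signal rise beyond 5 SD above unstimulated control wells' mean, seen in both duplicate runs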
# Hits are given with their value; - = inactive; . = no result given.
SMILES,TRPC6 inh,TRPC4 block,TRPC4 potent,TRPC4 agonist,Kir21 inh,TRPC6 act,HEK293 MPD ctr-2,HEK293 MPD ctr 2-2,TRPC4/MOR mod,TRPC4/MOR inh 2,TRPC6 inh conf,TRPC6 act confirm,others
CN(CC(=O)Nc1ccccc1Br)Cc1nc2ccccc2c(=O)[nH]1,-,-,-,-,-,-,.,.,.,.,.,.,
Cc1cc2oc(=O)ccc2cc1[N+](=O)[O-],-,-,-,-,-,-,.,.,.,.,.,.,
O=C(CCC1CCCC1)N1CCN(C(=O)c2cccnc2)CC1,-,-,-,-,-,-,.,.,.,.,.,.,
CCn1ccnc1CN1CCc2c([nH]c3ccccc23)C1CC(C)C (stereo unspecified),-,-,-,-,-,-,.,.,.,.,.,.,
CCCCN(CCCC)c1cn[nH]c(=O)c1Cl,-6.9,-,-,-,-,-,.,.,.,.,-,.,TRPC4 sel inh 2=-;TRPC4 spec=21%;HEK293 MPD ctr 2-1=-;HEK293 MPD ctr-1=11%
O=C(c1ccccc1)N1CCN(C2C3CC4CC(C3)CC2C4)CC1 (stereo unspecified),-9.6,-,-,-,-,-,.,.,.,.,-,.,TRPC4 sel inh 2=-;TRPC4 spec=2.6%;HEK293 MPD ctr 2-1=-;HEK293 MPD ctr-1=6.7%
O=C(Cn1cccc1C(=O)c1ccccc1)NCc1ccccc1Cl,-5.11,-,-,-,-,-,-,-,-,-,-,-,
O=C(c1ccc(Br)cc1)N1CCN(c2ncccn2)CC1,-,-,-,-,-,-,.,.,.,.,.,.,
CCC(C)(C)n1nnnc1C(c1ccc2ncccc2c1)N1CCCC(C)C1 (stereo unspecified),-7.22,-,-,-,-,-,.,.,.,.,-,.,TRPC4 sel inh 2=-;TRPC4 spec=27.2%;HEK293 MPD ctr 2-1=-;HEK293 MPD ctr-1=15.7%
C=CCNC(=O)N1CCc2[nH]c3ccc(F)cc3c2C1,-6.2,-,-,-,-,-,240%,-,18%,-,82%,.,
COC(=O)c1ccc(N=Cc2c(C(F)(F)F)[nH][nH]c2=O)cc1,-,-,-,-,-,-,.,.,.,.,.,.,
O=C1c2cccc3cccc(c23)C(=O)N1CCN1CCN(CC(O)COc2ccccc2)CC1 (stereo unspecified),-5.19,-,-,-,-,-,-,-,-,-,-,-,
COc1cc(/C=N/NC(=O)c2ccncc2)ccc1OCc1cnc(Cl)s1,-,-,-,-,-,-,.,.,.,.,.,.,
c1ccc(Nc2nc(N3CCCC3)nc(N3CCOCC3)n2)cc1,-,-,-,-,-,-,.,.,.,.,.,.,
Clc1ccc(C2NCCc3sccc32)cc1 (stereo unspecified),-5.92,-,-,-,-,-,-,-,15.0%,71.0%,-,-,
